Experimental data published in ChEMBL document CHEMBL1127750, “Enhancement of iron excretion via monoanionic 3-hydroxypyrid-4-ones” (1994).

How the values were obtained:
[1] = tested on: Rattus norvegicus; assay: The treatment period of compound (microg of Fe/15h) for urinary excretion of Iron after peroral administration to the rats; assay type: functional, Urine
How it was run: (§1)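 Unloaded normal rats in metabolic cages act as their own controls. Food is withdrawn at 5 p.m. on both days. Control day: 1 mL distilled water po, urine collected until 8 a.m. (15 h), food returned, urine analyzed for iron. Treatment day: chelator 1 mmol/kg po in 1 mL distilled water, then another 15 h urine collection for iron analysis.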

[2] = tested on: Rattus norvegicus; assay: The control period of compound (microg of Fe/h) for biliary excretion of Iron after intravenous administration to the rats; assay type: functional, Bile
How it was run: (§2)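 Normal (untreated) rats under pentobarbital anesthesia, bile duct cannulated with PE-10 tubing. Bile collected 30 min for the control rate, then chelator given 0.2 mmol/kg iv by tail vein in deionized water, pH about 7 with sodium bicarbonate, and bile collected a further 2 h. Bile mass measured and iron determined by atomic absorption spectrometry; rate expressed per hour. Controls received pentobarbital only.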

[3] = tested on: Rattus norvegicus; assay: The treatment period of compound (microg of Fe/15h) for urinary excretion of Iron after intravenous administration to the rats; assay type: functional, Urine
How it was run: (§3)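 Unloaded normal rats, each serving as its own control, housed in metabolic cages. Control day: 1 mL distilled water/200 g body weight iv, urine collected 15 h (5 p.m.–8 a.m.) and analyzed for iron. Next day: chelator 0.2 mmol/kg iv by tail vein under ether anesthesia in 1 mL deionized water, pH about 7 with sodium bicarbonate; urine again collected 15 h for iron.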

[4] = tested on: Rattus norvegicus; assay: The treatment period of compound (microg of Fe/h) for biliary excretion of Iron after intravenous administration to the rats; assay type: functional, Bile; how it was run: as §2
[5] = tested on: Rattus norvegicus; assay: The control period of compound (microg of Fe/15h) for urinary excretion of Iron after intravenous administration to the rats; assay type: functional, Urine; how it was run: as §3
[6] = tested on: Rattus norvegicus; assay: The control period of compound (microg of Fe/15h) for urinary excretion of Iron after peroral administration to the rats; assay type: functional, Urine; how it was run: as §1

Structure (SMILES) | Treatment period [1] | Control period [2] | Treatment period [3] | Treatment period [4] | Control period [5] | Control period [6]
Cn1cc(O)c(=O)cc1C(=O)O | 6740 ng of Fe/15 h | 0.34 | 6830 ng of Fe/15 h | 5.87 | 410 ng of Fe/15 h | 497 ng of Fe/15 h
O=C(O)c1cc(=O)c(O)co1 | – | 0.35 | – | 0.46 | – | –
O=c1cc(CO)n(CCS(=O)(=O)O)cc1O | 350 ng of Fe/15 h | 0.35 | 2200 ng of Fe/15 h | 9.96 | 504 ng of Fe/15 h | 296 ng of Fe/15 h
Cc1c(O)c(=O)ccn1C [DEFERIPRONE] | 17400 ng of Fe/15 h | 0.36 | 8370 ng of Fe/15 h | 4.78 | 490 ng of Fe/15 h | 400 ng of Fe/15 h
O=c1cc(CO)occ1O [KOJIC ACID] | – | 0.31 | – | 0.28 | – | –
